This note sets out measurements from ChEMBL document CHEMBL1153862, “Design, synthesis and biological evaluation of novel fluorinated docetaxel analogues” (Eur J Med Chem, 2009).

Series [1] deals with SK-OV-3. Nature of the series: Cytotoxicity against human SKOV3 cells after 72 hrs by SRB assay. Format: functional, cell-based. Conditions: SK-OV-3, 72 h. A digest of the protocol:
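SK-OV-3 ovarian cells were grown in RPMI 1640 with 10% FBS at 37 °C and 5% CO2, seeded at 0.4–1.0 × 10⁴ cells/well and treated after 24 h. Compounds were dissolved in DMSO (≤0.1% final) and tested at at least five concentrations for 72 h. Growth was read by SRB at OD 520 nm; tests were run 3 times in quadruplicate. IC50 came from survival-versus-concentration curves.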
Background: The SRB assay estimates cell density from bound dye.

Series [2] deals with A549. Nature of the series: Antitumor activity against human A549 cells xenografted BALB/cA mouse at 12 mg/kg, iv relative to control. The class given is functional. A digest of the protocol: (§1)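 A549 NSCLC cells were injected s.c. into BALB/cA nude mice (18 ± 3 g, 6 per group). After 2–3 passages, tumors were grafted s.c. at the right oxter. Once tumors were palpable (about 100–300 mm³ in methods; 80–150 mm³ in table footnote), mice were randomized to untreated, docetaxel or treated groups, dosed i.v., and measured by calipers 3 times weekly. T/C% = mean treated/mean control tumor volume × 100, read at day 14.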
On the technique in general: In xenograft studies the graft and the host belong to different species.

Series [3] concerns A549. Description: Antitumor activity against human A549 cells xenografted BALB/cA mouse at 18 mg/kg, iv relative to control. The class given is functional. In a few lines: as §1
The test system of series [4] is Mus musculus. Description: Toxicity in BALB/cA nude mouse assessed as survival at 12 mg/kg, iv. Conditions: in vivo.
In series [5] the test system is Mus musculus. Nature of the series: Toxicity in BALB/cA nude mouse assessed as survival at 18 mg/kg, iv. Conditions: in vivo.
The subject of series [6] is Mus musculus. Nature of the series: Toxicity in BALB/cA nude mouse assessed as change in body weight at 12 mg/kg, iv. Conditions: in vivo.
Series [7] concerns Mus musculus. Nature of the series: Toxicity in BALB/cA nude mouse assessed as change in body weight at 18 mg/kg, iv. Conditions: in vivo.
Series [8] concerns A549. Description: Antitumor activity against human A549 cells xenografted BALB/cA mouse at 16 mg/kg, iv relative to control. Format: functional. In a few lines: as §1
A short description of series [9]: Toxicity in Kunming mouse assessed as survival. The class given is organism-based. Conditions: in vivo. A digest of the protocol:
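Healthy Kunming mice of both sexes, 18–22 g, split into 7 weight-matched groups of 10. Single i.p. dose at 92.0, 115.0, 143.0, 179.0, 224.0, 280.0 or 350.0 mg/kg. Behaviour, body weight and deaths recorded over 14 days. LD₅₀ with 95% confidence limits derived by the Bliss method.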

The subject of series [10] is Mus musculus. Description: Toxicity in BALB/cA nude mouse assessed as survival at 16 mg/kg, iv. Conditions: in vivo.
Series [11] concerns Mus musculus. Description: Toxicity in BALB/cA nude mouse assessed as change in body weight at 16 mg/kg, iv. Conditions: in vivo.

The structures appear in SMILES notation.

As for `CC(=O)O[C@@]12CO[C@@H]1C[C@H](O)[C@@]1(C)C(=O)[C@H](O)C3=C(C)[C@@H](OC(=O)[C@H](O)[C@@H](NC(=O)OC(C)(C)C(F)F)c4ccccc4)C[C@@](O)([C@@H](OC(=O)c4cccc(F)c4)[C@H]21)C3(C)C`, the IC50 (as a rule, the concentration that inhibits the measured activity by half) in series [1] turned out to be 0.05 nM. Also, the T/C (as a rule, the ratio of treated to control) is reported as 51.7% in series [2] and 24.4% in [3]. In addition, the Activity entry is given as “Non-toxic” in series [4], “Non-toxic” in [5], -16.5% in series [6] and -26.7% in [7].
In [1], `CC(=O)O[C@@]12CO[C@@H]1C[C@H](O)[C@@]1(C)C(=O)[C@H](O)C3=C(C)[C@@H](OC(=O)[C@H](O)[C@@H](NC(=O)OC(C)(C)C(F)F)c4ccccc4)C[C@@](O)([C@@H](OC(=O)c4ccccc4)[C@H]21)C3(C)C` displayed an IC50 of 0.02 nM. Besides, the values for the T/C in series [2] and in series [3] were 91.5% and 83.5%, respectively. The Activity result in [4] is listed as “Non-toxic”; in series [5], “Non-toxic”; in series [6], 0%; in [7], -7.7%.
In [1], `CC(=O)O[C@@]12CO[C@@H]1C[C@H](O)[C@@]1(C)C(=O)[C@H](O)C3=C(C)[C@@H](OC(=O)[C@H](O)[C@@H](NC(=O)OC(C)(C)C(F)(F)F)c4ccccc4)C[C@@](O)([C@@H](OC(=O)c4cccc(F)c4)[C@H]21)C3(C)C` returned an IC50 of 34 nM.
In series [1], `CC(=O)O[C@@]12CO[C@@H]1C[C@H](O)[C@@]1(C)C(=O)[C@H](O)C3=C(C)[C@@H](OC(=O)[C@H](O)[C@@H](NC(=O)OC(C)(C)CF)c4ccccc4)C[C@@](O)([C@@H](OC(=O)c4ccccc4)[C@H]21)C3(C)C` had a concentration for half-maximal inhibition (IC50) of 3.8 nM. Also, the T/C in [2] turned out to be 41.5%; in series [8] it was 37.9%. For the same compound, the LD50 (in general, the dose expected to kill half of the subjects tested) in series [9] came out at 74.1 mg/kg. The Activity result is on record as “Non-toxic” in series [4], “Non-toxic” in [10], -19.1% in [6] and -22% in [11].
`CC(=O)O[C@@]12CO[C@@H]1C[C@H](O)[C@@]1(C)C(=O)[C@H](O)C3=C(C)[C@@H](OC(=O)[C@H](O)[C@@H](NC(=O)OC(C)(C)C(F)(F)F)c4ccccc4)C[C@@](O)([C@@H](OC(=O)c4ccccc4)[C@H]21)C3(C)C` displayed a concentration for half-maximal inhibition (IC50) in series [1] of 0.01 nM. The results for the T/C in series [2] and in series [3] were 91.8% and 72%, respectively. Besides, the Activity result is given as “Non-toxic” in series [4], “Non-toxic” in series [5], 0% in series [6] and -9.7% in series [7].
As for `CC(=O)O[C@@]12CO[C@@H]1C[C@H](O)[C@@]1(C)C(=O)[C@H](O)C3=C(C)[C@@H](OC(=O)[C@H](O)[C@@H](NC(=O)OC(C)(C)C)c4ccccc4)C[C@@](O)([C@@H](OC(=O)c4ccccc4)[C@H]21)C3(C)C.O.O.O` [DOCETAXEL], inhibition in series [1] was half-maximal at 3.4 nM (IC50). The T/C in series [2] is 43%. Besides, the Activity result in [4] is “Non-toxic”; in series [6], -19.6%.
Compound `CC(=O)O[C@@]12CO[C@@H]1C[C@H](O)[C@@]1(C)C(=O)[C@H](O)C3=C(C)[C@@H](OC(=O)[C@H](O)[C@@H](NC(=O)OC(C)(C)CF)c4ccccc4)C[C@@](O)([C@@H](OC(=O)c4cccc(F)c4)[C@H]21)C3(C)C` gave an IC50 in series [1] of 0.03 nM. The T/C is given as 53.7% in series [2] and 30.2% in [3]. For the same compound, the Activity result in series [4] was “Non-toxic”; in series [5] it was “Non-toxic”; in [6], -18%; in series [7], -31.3%.
